CCR6 antag: CCR6 (human) receptor antagonism; P51684; inhibition, % at 20 µM; 340,000 tested, 0.49% active; AID 493098; CHO-K1 CCR6 PathHunter beta-arrestin, luminescence, CCL20-stimulated;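 active = compounds whose inhibition of the agonist-driven luminescence signal at 20 µM reaches about 50%, limit read from the data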;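 note: cells stimulated with CCL20 at 14 nM final; plate controls were DMSO with CCL20 for no effect and DMSO without agonist for full effect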
CXCR6 block: blocks human CXCR6 beta-arrestin recruitment; O00574; CHO-K1 PathHunter CXCR6 beta-arrestin, luminescence; inhibition, % at 20 µM; 360,000 tested, 0.36% active; AID 602244; in the data active = inhibition above about 34%, passing the limit was not always enough;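 note: antagonist mode with CXCL16 agonist at 10 nM final; 0% = 10 nM CXCL16 with DMSO and 100% = unstimulated wells without agonist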
APJ ag: APJ receptor agonism. P35414. CHO-K1 APJ PathHunter beta-arrestin, luminescence; 0% DMSO wells, 100% apelin. activation, % at 20 µM. 330,000 tested, 0.11% active;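 active = activation more than six SD over the plate average, tested at 20 µM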;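 note: 0% = DMSO alone and 100% = apelin-13 at 10 nM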
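Assay system: engineered CHO-K1 APJ arrestin reporter cells; Amount: 1000 CHO-K1 reporter cells seeded per well; Dosing: one dose, 20 µM compound, 1% DMSO; Times: compound stimulation 90 min at 25 °C, detection 60 min; Measured by: luminescent beta-gal fragment complementation, chemiluminescent substrate; Read-out: APJ–arrestin association signal; Controls: DMSO vs Apelin-13 10 nM.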
APJ antag: antagonists of human APJ apelin receptor; CHO-K1 APJ beta-arrestin complementation, luminescence; inhibition, % at 20 µM; 330,000 tested, 0.32% active;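 active = inhibition above about 40% at 20 µM, limit read from the data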;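 note: cells challenged with 10 nM apelin-13 agonist together with compound; plate controls were apelin-13 plus DMSO wells for no effect and DMSO wells lacking apelin-13 for full effect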
EBI2 antag: antagonists of human EBI2 receptor; P32249; EBI2 beta-arrestin recruitment, luminescence, 7a,25-OHC stimulated; inhibition, % at 5 µM; 360,000 tested, 0.81% active; in the data active = inhibition above about 38%;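 note: enzyme fragment complementation signal reports receptor beta-arrestin coupling in cells; 0% = agonist plus DMSO wells and 100% = wells without agonist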
Target sequence (P32249 whole entry, looked up, the tested form may be a part): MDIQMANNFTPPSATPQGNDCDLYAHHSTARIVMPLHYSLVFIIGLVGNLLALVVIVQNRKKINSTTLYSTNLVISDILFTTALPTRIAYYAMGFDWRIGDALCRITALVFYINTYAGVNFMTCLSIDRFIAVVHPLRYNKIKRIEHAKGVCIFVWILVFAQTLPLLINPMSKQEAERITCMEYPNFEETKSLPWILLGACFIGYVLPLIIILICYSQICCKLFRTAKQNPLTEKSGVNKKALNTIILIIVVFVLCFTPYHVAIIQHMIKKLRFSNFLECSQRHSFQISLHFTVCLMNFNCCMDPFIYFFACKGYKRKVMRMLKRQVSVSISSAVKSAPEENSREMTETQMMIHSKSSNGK
The depositor's hits bear a star; · = not tested or not shown. Most compounds without a hit are left out; they make up all but 1.5% or so of the library.

SMILES	CCR6 antag	CXCR6 block	APJ ag	APJ antag	EBI2 antag
CCOC(=O)Cn1nc(-c2ccc(Cl)cc2)cc1N	1	-14	-3	13	-3
C[C@@H](NC(=O)c1ncn(Cc2ccccc2)c1C(=O)N[C@H](C)c1ccccc1)c1ccccc1	23	0	-5	-5	48*
COc1ccc(C(=O)/C=C/C(=O)N(CC(=O)NC2CCCCC2)Cc2ccc(F)cc2)c(O)c1	98*	60*	·	·	30
CNC(=S)N/N=C1\C(=O)c2cccc3cccc1c23	52*	37	-5	39	17
COC(=O)CCC(=O)N1CCC(CCC(=O)NCc2ccc(F)cc2)CC1	0	-7	-3	2	6
CC1=NNC(=O)/C1=C\c1cn(-c2ccccc2)nc1-c1ccccc1	24	34	·	·	63*
C/C(N=Nc1nc2ccccc2s1)=N\Nc1ccccc1O	65*	50*	-10	36	18
COCCN=c1scc(-c2cccs2)n1/N=C(\C)c1ccco1	17	3	-3	9	-1
CCOc1ccc(N(CC(=O)NN=C2CCN(C)CC2)S(=O)(=O)c2ccc(Br)cc2)cc1	-4	-10	5	0	3
Cc1ccccc1NC(=S)Nc1cccc2cnccc12	10	-8	16*	-42	-12
CCOc1ccc(C(=O)NC(=S)Nc2ccc(NC(=O)c3ccco3)c(C)c2)cc1[N+](=O)[O-]	50*	24	-5	27	2
CCOC(=O)c1[nH]c(C)c(C(=O)N2CCCC(Nc3ccc(C)c(C)c3)C2)c1C (configuration not stated)	10	11	-1	11	-2
Cc1ccsc1C=Nc1ccc(O)cc1	8	-6	-1	-14	45*
Cc1nc2ccc(NC(=O)c3cc([N+](=O)[O-])cc([N+](=O)[O-])c3Cl)cc2s1	97*	10	·	·	-10
CCn1nc([N+](=O)[O-])c(C(C#N)c2nc3cc(C(F)(F)F)ccc3s2)c(Cl)c1=O (configuration not stated)	52*	38	-11	56*	6
CCOC(=O)CS(=O)(=O)c1nc(-c2ccc(F)cc2)cc(C(F)(F)F)n1	52*	67*	-1	35	60*
CC1(O)CC(c2ccc(Cl)cc2)=NN1C(=O)c1ccc(Cl)cc1 (configuration not stated)	57*	28	-4	4	17
O=C1Nc2ccccc2C(=O)N(C2CCCC2)C1C(=O)NC1CC1 (configuration not stated)	·	·	·	·	1
COc1ccc(C(=O)Nc2nc(-c3ccc([N+](=O)[O-])cc3)c(-c3ccc(OC)cc3)s2)cc1	61*	30	-1	-30	19
Cc1cc(NS(=O)(=O)c2ccc(NC(=S)NC(=O)c3ccc(Cl)cc3Cl)cc2)no1	52*	9	0	30	10
COCCN(C(=O)c1csnn1)C(C(=O)NC1CCCC1)c1ccc(C)cc1 (configuration not stated)	9	5	-2	16	6
C=CCn1c(N)c(C(=O)OC(C)(C)C)c2nc3ccccc3nc21	19	5	-10	50*	1
C=CS(=O)(=O)c1c2cc(OC)ccc2nc2ccc(OC)cc12	78*	48*	·	·	0
CC(=NNc1nc2ccccc2o1)c1cc2ccccc2cn1	-16	-6	·	·	1
CCOc1ccc(N2C(=O)CC(Sc3nnnn3-c3ccccc3)C2=O)cc1 (configuration not stated)	·	52*	·	·	-1
SMILES	CCR6 antag	CXCR6 block	APJ ag	APJ antag	EBI2 antag
CC(C)NS(=O)(=O)c1ccc(OCC(=O)N(C)Cc2ccccc2)cc1	8	4	-5	-22	2
C/C(Cl)=C\Cn1c(O)c(N=NC(N)=S)c2cc(Br)ccc21	55*	34	-9	34	10
COc1ccc(-n2nnnc2C2(C)CCC(=O)N2Cc2ccccc2)cc1 (configuration not stated)	·	·	·	·	-7
CC(C)Oc1ccc(CN2CCC2(C)C(=O)Nc2ccc(Cl)c(Cl)c2)cc1 (configuration not stated)	·	0	·	·	6
COc1cc(/C=C2/CC(C)OC2=O)c([N+](=O)[O-])cc1OC (configuration not stated)	-3	-4	-4	1	3
CCCCNC(=O)N1CCCN(c2ccc(C#N)cn2)CC1	5	-3	-4	6	-4
N=c1c(C(=O)NCc2ccc(F)cc2)cc2c(=O)n3ccccc3nc2n1Cc1ccco1	33	23	-6	49*	2
CC(C)N(Cc1ccccc1)S(=O)(=O)c1ccc2c(c1)NC(=O)CO2	23	10	-2	-45	1
Cc1ccc2[nH]c(O)c(N=Nc3nc4ccccc4s3)c2c1	49	42*	-7	30	18
Cc1ccc(NCC(=O)c2ccc([N+](=O)[O-])cc2)cc1	-4	-3	9	-13	15
COc1ccc2cc(C#CC3=CC(=O)C[C@H](c4ccc(F)cc4)C3)ccc2c1	·	-6	·	·	-2
O=C(NCc1cccnc1)c1nc(-c2ccccc2)n(-c2ccccc2)n1	0	5	12	6	2
O=C(NC(Nc1nc2ccc([N+](=O)[O-])cc2s1)(C(F)(F)F)C(F)(F)F)c1ccccc1Cl	56*	29	-4	30	15
CCc1nc2ccc(C(=O)N3CCN(C(C)=O)CC3)cn2c1N(C)C(=O)c1cccc(OC)c1	·	2	·	·	5
CCOC(=O)CNC(=O)c1cc2c(=O)[nH]c3ccc(C)cc3c2s1	7	0	1	11	-8
O=C(COC(=O)c1ccccc1C(=O)c1ccc(Cl)c([N+](=O)[O-])c1)NC1CCCCCC1	16	10	5	36	53*
O=C(Nc1ccccc1Cl)OCC#CCOC(=O)Nc1ccccc1Cl	·	-3	·	·	-11
COc1ccc(-c2ccc(=O)n(CC(=O)NCC3COCCO3)n2)cc1 (configuration not stated)	4	4	4	11	-2
C/C(=N/Nc1cc(-c2ccccc2)nc(-c2ccccc2)n1)c1ccc(O)cc1	-8	15	-1	-18	60*
CCN(CC)S(=O)(=O)c1ccc2oc(C(=O)NCc3ccc(C)cc3)c(C)c2c1	13	-6	2	6	70*
CCOc1ccc(C(=O)N[C@H](C(=O)Nc2ccc(S(=O)(=O)Nc3nccs3)cc2)C(C)C)cc1	-1	10	-2	12	4
Cc1ccc(NC(=S)N/N=C2/CCCCc3ccccc32)cc1	22	6	-7	22	18
Oc1ccc(/C=N/Nc2cc(N3CCCC3)nc(N3CCCC3)n2)cc1	5	-2	-4	1	55*
CCOc1ccc(NC(=O)CN2CCN(CC(=O)Nc3ccc(Cl)c(C(F)(F)F)c3)CC2)cc1	-4	-11	0	-14	43*
COc1ccc(NC(=O)Cc2ccc(Cl)c(Cl)c2)cn1	-10	-4	-1	-1	3

Screening data: PubChem BioAssay, Sanford-Burnham Center for Chemical Genomics
